A selection: hits, their analogues and other compounds. The true share with any hit is near 3.5%.
Ecoli rRNA inh: selective bacterial rRNA inhibition in E. coli; GFP signal change (wild-type ribosome), % (concentration not given with the values); E. coli WT GFP vs humanized-ribosome RFP mutants, fluorescence, 24 h; stronger effect = lower value; DMSO median 0, no signal -100; AID 720706; 1.6% of 350,000 active;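 active = significant combined selectivity score with lowered wild-type GFP, culture density cut under 30%, mutant RFP and density less affected; inactive = any of these conditions unmet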
PglD inh: PglD (C. jejuni) enzyme inhibition; purified PglD enzyme, DTNB colorimetric CoA detection; inhibition, % at 12.5 µM; 0.098% of 360,000 active; in the data active = inhibition above about 16%, passing the limit was not always enough
FN deposition inh: fibronectin deposition inhibition. inhibition, % at 12.6 µM. AID 743247. AH1F fibroblasts, Alexa488-fibronectin deposition fluorescence, overnight. 0.086% of 350,000 active;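 active = mean inhibition across replicates of 30% or more, regardless of how many single replicates reach that level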
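Material: AH1F fibroblasts assembling fluorescent fibronectin matrix; amount: 10000 AH1F cells/well; medium: DMEM, 2% serum; reagent: Alexa488-fibronectin, 24 nM final in well; dosing: single compound dose, delivered by pin transfer; incubation: 1 h adhesion, overnight exposure; detection: fluorescence after three HBSS washes, excitation 485 nm, emission 525 nm; measure: fibronectin deposition inhibition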
HIV Env fusion: HIV envelope-mediated fusion inhibition | HeLa-JRFL Env/CEM21 cell fusion, luciferase | inhibition, % at 12.3 µM | 1.1% of 360,000 active | AID 651610;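 active = mean replicate inhibition score of at least 50 and every replicate individually at or above 50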
DENV2 CPE rescue: DENV2-induced cell death inhibition. DENV2-infected cells, cytopathic effect rescue, plate reader. 1.7% of 350,000 active. CPE inhibition, % at 9.99 µM; in the data active = CPE inhibition above about 20%, passing the limit was not always enough; tested in BHK-21 cells
PGC1a acetyl inh: modulators of PGC1a acetylation; inhibition, % at 15.6 µM; AID 651687; 0.17% of 350,000 active; U2OS PGC1a acetylation, AlphaScreen anti-acetyl-lysine; with virally co-expressed GCN5 acetyltransferase;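 active = every replicate shows inhibition of at least 40%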
Numbers stand for hits; [ ] = another dose, or the depositor's remark.

C[C@H](CO)N1C[C@H](C)[C@H](CN(C)C(=O)Nc2ccccc2)Oc2cc(-c3cccc(C(=O)N(C)C)c3)ccc2S1(=O)=O was read as Ecoli rRNA inh inactive, PglD inh inactive, HIV Env fusion inactive, DENV2 CPE rescue inactive and PGC1a acetyl inh inactive.
COc1ccc([C@H]2CC(=O)c3c(O)cc(O)cc3O2)cc1O was read as Ecoli rRNA inh -23.5, FN deposition inh inactive, HIV Env fusion inactive, DENV2 CPE rescue inactive and PGC1a acetyl inh inactive.
C[C@@H]1CN([C@@H](C)CO)C(=O)c2cccc(NC(=O)C3CC3)c2O[C@@H]1CN(C)S(=O)(=O)c1cn(C)cn1 was read as Ecoli rRNA inh inactive, PglD inh inactive, HIV Env fusion inactive, DENV2 CPE rescue 28.6 and PGC1a acetyl inh inactive.
For Cc1ccc(C(C(=O)NC2CCCCC2)N(C(=O)c2csnn2)C2CCCC2)o1 (stereo not drawn) the results were Ecoli rRNA inh inactive, PglD inh inactive, FN deposition inh inactive, HIV Env fusion 71 and PGC1a acetyl inh inactive.
COC(=O)CCn1nnc(-c2ccc(C(C)C)cc2)n1 was read as FN deposition inh inactive, HIV Env fusion 65.7 and PGC1a acetyl inh inactive.
`CCCNC(=O)N1[C@H](C#N)[C@H](c2ccc(-c3ccc(C(=O)N(C)C)cc3)cc2)[C@@H]1CO` gave Ecoli rRNA inh inactive, PglD inh inactive, FN deposition inh inactive, HIV Env fusion 68[16.7 µM], DENV2 CPE rescue inactive and PGC1a acetyl inh inactive.
CC(NC(=O)c1ccccc1)C(=O)OCn1nnc2ccccc2c1=O (stereo not drawn) was read as Ecoli rRNA inh inactive, PglD inh inactive, FN deposition inh inactive, HIV Env fusion inactive and DENV2 CPE rescue 33.2.
N/C(=N\OC(=O)Cc1ccccc1)c1cccnc1 was read as FN deposition inh inactive and HIV Env fusion inactive.
`COCCCNC(=S)Nc1cc2oc3ccccc3c2cc1OC` gave Ecoli rRNA inh inactive, PglD inh inactive, HIV Env fusion 67.6, DENV2 CPE rescue inactive and PGC1a acetyl inh inactive.
For CC(Sc1nc(O)c(-c2ccccc2)c(=O)[nH]1)C(=O)Nc1ccc(Cl)cc1 (stereo not drawn) the results were Ecoli rRNA inh -23.9, FN deposition inh inactive, HIV Env fusion inactive and DENV2 CPE rescue inactive.
`N#C[C@H]1[C@H](c2ccccc2-c2cccc(F)c2)[C@@H](CO)N1C(=O)Cc1cccnc1` gave Ecoli rRNA inh inactive, FN deposition inh inactive, DENV2 CPE rescue inactive and PGC1a acetyl inh inactive.
`COc1ccc(NC(=O)N(C)C[C@@H]2Oc3ccc(NC(=O)Nc4ccc5c(c4)OCO5)cc3CC(=O)N([C@H](C)CO)C[C@H]2C)cc1` gave Ecoli rRNA inh inactive, PglD inh inactive, HIV Env fusion inactive, DENV2 CPE rescue inactive and PGC1a acetyl inh inactive.
Screening COc1cccc(NC(=O)N2[C@H](CO)[C@H](c3ccccc3)[C@H]2CNCC(C)C)c1 returned Ecoli rRNA inh inactive, PglD inh inactive, FN deposition inh inactive, DENV2 CPE rescue inactive and PGC1a acetyl inh inactive.
COc1ccc(-c2cc(C)no2)cc1S(=O)(=O)NCCc1ccco1 was read as Ecoli rRNA inh inactive, PglD inh inactive, FN deposition inh inactive, HIV Env fusion inactive, DENV2 CPE rescue inactive and PGC1a acetyl inh inactive.
Cc1noc(C)c1S(=O)(=O)Nc1ccc2c(c1)C(=O)N([C@H](C)CO)C[C@H](C)[C@H](CN(C)C(=O)Cc1ccccc1)OCCCC[C@H](C)O2 was read as Ecoli rRNA inh inactive, PglD inh inactive, HIV Env fusion inactive, DENV2 CPE rescue inactive and PGC1a acetyl inh inactive.
`C[C@@H]1CN([C@@H](C)CO)S(=O)(=O)c2ccc(Br)cc2O[C@@H]1CN(C)S(=O)(=O)c1ccc(F)cc1` gave Ecoli rRNA inh inactive, PglD inh inactive, FN deposition inh inactive, HIV Env fusion inactive, DENV2 CPE rescue inconclusive and PGC1a acetyl inh inactive.
`CC(C)CNC(=O)C1(C)CCCN1C(=O)c1ccncc1` (stereo not drawn) gave Ecoli rRNA inh inactive, PglD inh inactive, FN deposition inh inactive, HIV Env fusion inactive, DENV2 CPE rescue inactive and PGC1a acetyl inh inactive.
`O=C(N/N=C/c1ccccn1)c1cccs1` gave Ecoli rRNA inh -24, FN deposition inh inactive, HIV Env fusion inactive and DENV2 CPE rescue inactive.
Screening COc1ccc(S(=O)(=O)Nc2ccc3c(c2)CC(=O)N([C@@H](C)CO)C[C@H](C)[C@@H](CN(C)Cc2ccc(C(F)(F)F)cc2)O3)cc1 returned Ecoli rRNA inh inactive, PglD inh inactive, FN deposition inh inactive, HIV Env fusion inactive, DENV2 CPE rescue inactive and PGC1a acetyl inh inactive.
For COc1cccc(COC(=O)CSCC(=O)Nc2ccc(C)cc2)c1OC the results were PglD inh inactive, FN deposition inh inactive, HIV Env fusion inactive, DENV2 CPE rescue 72 and PGC1a acetyl inh inactive.
